Measured values published in ChEMBL document CHEMBL4028873, “The Discovery of a Dual TTK Protein Kinase/CDC2-Like Kinase (CLK2) Inhibitor for the Treatment of Triple Negative Breast Cancer Initiated from a Phenotypic Screen” (J Med Chem, 2017).
Calls of active or inactive are those of the source. The calls are words filed in the database; no cut-off is given here.

Experiments:
[1] = target: Dual specificity protein kinase CLK1 (Homo sapiens) (UniProt P49759); conditions: 3 uM
[2] = target: c-Jun N-terminal kinase, JNK (Homo sapiens, UniProt P45983+P53779+P45984); assay: Binding affinity to JNK1/JNK2/JNK3 in human HCT116 cell lysate at 3 uM after 1 hr by LC-MS/MS analysis
Method in brief: (§1)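 ActivX KiNative cellular kinase profiling. HCT-116 cells were grown in RPMI-1640 with 10% FBS and exposed to compound at 3 μM for 1 h, with DMSO-only controls. Cells were then washed with ice-cold PBS, scraped, pelleted and stored at −80 °C. Kinase binding was reported as percent occupancy relative to the untreated controls.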

[3] = target: T1, Phosphatidylinositol 5-phosphate 4-kinase type-2 gamma (Homo sapiens) (UniProt Q8TBX8); assay: Binding affinity to PIP4K2C in human HCT116 cell lysate at 3 uM after 1 hr by LC-MS/MS analysis
T1 sequence (whole entry): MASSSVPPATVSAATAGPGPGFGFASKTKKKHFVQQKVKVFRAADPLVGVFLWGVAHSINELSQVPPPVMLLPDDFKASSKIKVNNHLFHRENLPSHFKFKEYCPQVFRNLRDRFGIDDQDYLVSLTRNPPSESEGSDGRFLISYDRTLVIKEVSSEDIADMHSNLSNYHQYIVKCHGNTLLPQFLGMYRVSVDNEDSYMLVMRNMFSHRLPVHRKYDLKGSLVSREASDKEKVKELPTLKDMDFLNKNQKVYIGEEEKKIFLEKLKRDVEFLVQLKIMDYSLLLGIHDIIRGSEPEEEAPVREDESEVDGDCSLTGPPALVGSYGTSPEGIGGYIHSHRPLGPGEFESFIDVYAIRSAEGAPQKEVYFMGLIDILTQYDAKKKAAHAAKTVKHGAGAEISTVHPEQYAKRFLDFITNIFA
Method in brief: as §1

[4] = Metabolic stability in rat liver S9 fraction assessed as percent of compound remaining after 60 mins; format: ADME, tissue-based; conditions: read-out: Stability
CAL-51 = assay: Antiproliferative activity against human CAL51 cells xenografted in SCID mouse assessed as tumor growth inhibition at 10 mg/kg, iv administered every 3 days for 16 days relative to control; format: functional; conditions: CAL-51, iv, read-out: TGI
Method in brief: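 Mice bearing tumors of about 125 mm3 randomized (n = 8−10/group) and given compound intravenously at the listed doses and schedules. Tumors measured twice weekly by digital caliper on long and short axes; volume = width² × length/2.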

Mus musculus = assay: Toxicity in SCID mouse xenografted with human CAL51 cells assessed as loss in body weight at 20 mg/kg, iv administered every 3 days for 16 days relative to control; format: organism-based; conditions: in vivo
MDA-MB-231 = assay: Antiproliferative activity against human MDA-MB-231 cells after 3 days by CellTiter-Glo assay; format: functional, cell-based
Method in brief: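 Cell lines kept in vendor-recommended growth media; 3-day compound exposure, then CellTiter-Glo luminescence read. Percent inhibition per concentration normalized to DMSO control, triplicate wells.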

[5] = target: T2, Dual specificity tyrosine-phosphorylation-regulated kinase 3 (Homo sapiens, UniProt O43781); assay: Inhibition of human full length recombinant GST-tagged DYRK3 expressed in baculovirus by Z'-LYTE assay
T2 sequence (O43781 whole entry): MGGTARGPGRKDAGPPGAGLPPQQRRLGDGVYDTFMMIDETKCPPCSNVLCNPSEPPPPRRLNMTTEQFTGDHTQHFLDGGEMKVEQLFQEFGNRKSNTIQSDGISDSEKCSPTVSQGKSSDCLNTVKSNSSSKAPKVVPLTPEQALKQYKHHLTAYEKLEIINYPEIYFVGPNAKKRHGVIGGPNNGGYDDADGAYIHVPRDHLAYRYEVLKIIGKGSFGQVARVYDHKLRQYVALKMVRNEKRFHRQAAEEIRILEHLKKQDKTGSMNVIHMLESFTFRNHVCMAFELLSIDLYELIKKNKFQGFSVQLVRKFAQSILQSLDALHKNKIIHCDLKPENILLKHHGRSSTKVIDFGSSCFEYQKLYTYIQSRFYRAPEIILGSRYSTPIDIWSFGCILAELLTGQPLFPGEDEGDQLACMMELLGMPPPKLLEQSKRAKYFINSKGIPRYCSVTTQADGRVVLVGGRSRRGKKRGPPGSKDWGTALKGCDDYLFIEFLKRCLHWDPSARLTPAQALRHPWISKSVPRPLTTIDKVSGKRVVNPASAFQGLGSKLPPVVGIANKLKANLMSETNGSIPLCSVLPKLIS

[6] = target: T3, Dual specificity tyrosine-phosphorylation-regulated kinase 1B (Homo sapiens, UniProt Q9Y463); conditions: 3 uM
Target sequence in this assay (Q9Y463 whole entry, looked up): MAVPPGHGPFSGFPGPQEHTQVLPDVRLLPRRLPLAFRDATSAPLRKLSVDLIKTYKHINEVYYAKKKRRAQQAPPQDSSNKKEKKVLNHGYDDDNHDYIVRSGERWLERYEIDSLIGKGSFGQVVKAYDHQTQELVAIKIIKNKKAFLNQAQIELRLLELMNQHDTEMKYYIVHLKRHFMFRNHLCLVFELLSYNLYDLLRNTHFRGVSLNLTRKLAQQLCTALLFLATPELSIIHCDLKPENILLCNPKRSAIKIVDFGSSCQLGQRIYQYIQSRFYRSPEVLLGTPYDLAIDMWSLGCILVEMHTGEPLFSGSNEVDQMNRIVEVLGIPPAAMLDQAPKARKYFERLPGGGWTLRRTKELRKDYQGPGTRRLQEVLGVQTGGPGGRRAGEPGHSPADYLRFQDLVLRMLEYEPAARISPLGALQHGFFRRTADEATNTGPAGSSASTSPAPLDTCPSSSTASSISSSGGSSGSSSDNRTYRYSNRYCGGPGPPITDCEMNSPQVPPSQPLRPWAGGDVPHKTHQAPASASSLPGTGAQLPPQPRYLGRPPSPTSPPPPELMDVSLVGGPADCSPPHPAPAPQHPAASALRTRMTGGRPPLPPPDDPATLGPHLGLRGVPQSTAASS

[7] = target: Dual specificity protein kinase CLK2 (Homo sapiens) (UniProt P49760); conditions: 3 uM
Chain of Dual specificity protein kinase CLK2 (Homo sapiens) (P49760 whole entry, looked up): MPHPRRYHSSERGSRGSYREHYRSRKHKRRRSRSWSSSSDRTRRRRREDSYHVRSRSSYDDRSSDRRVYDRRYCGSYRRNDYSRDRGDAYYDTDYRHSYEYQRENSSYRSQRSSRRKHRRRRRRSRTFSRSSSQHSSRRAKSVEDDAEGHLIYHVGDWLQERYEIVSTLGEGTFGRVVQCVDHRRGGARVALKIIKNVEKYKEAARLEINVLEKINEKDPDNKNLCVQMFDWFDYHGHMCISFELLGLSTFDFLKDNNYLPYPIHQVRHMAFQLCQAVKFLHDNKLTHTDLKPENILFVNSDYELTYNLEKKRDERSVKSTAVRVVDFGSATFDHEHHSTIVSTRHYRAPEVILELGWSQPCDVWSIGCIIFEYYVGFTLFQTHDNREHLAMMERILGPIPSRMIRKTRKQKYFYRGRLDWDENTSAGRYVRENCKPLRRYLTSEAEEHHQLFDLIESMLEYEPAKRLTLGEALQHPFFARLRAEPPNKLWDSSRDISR

[8] = target: T3, Dual specificity tyrosine-phosphorylation-regulated kinase 1B; assay: Inhibition of full length human recombinant GST-tagged DYRK1B expressed in baculovirus by Z'-LYTE assay
Target sequence in this assay (Q9Y463 whole entry): as the sequence (Q9Y463 whole entry, looked up) above

Chain of Dual specificity protein kinase CLK1 (Homo sapiens) (P49759 whole entry, looked up): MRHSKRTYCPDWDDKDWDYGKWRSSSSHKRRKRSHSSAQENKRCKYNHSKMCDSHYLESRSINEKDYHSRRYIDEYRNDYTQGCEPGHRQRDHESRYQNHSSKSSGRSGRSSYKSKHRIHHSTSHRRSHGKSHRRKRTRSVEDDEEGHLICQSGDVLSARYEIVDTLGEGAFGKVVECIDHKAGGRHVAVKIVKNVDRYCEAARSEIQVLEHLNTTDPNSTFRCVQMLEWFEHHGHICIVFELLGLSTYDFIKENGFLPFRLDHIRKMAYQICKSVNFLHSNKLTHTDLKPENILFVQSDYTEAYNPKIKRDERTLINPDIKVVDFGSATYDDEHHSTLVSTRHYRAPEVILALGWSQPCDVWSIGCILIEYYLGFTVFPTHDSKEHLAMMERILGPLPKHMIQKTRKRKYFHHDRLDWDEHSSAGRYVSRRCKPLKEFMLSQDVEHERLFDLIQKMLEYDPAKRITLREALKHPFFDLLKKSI

SMILES: CNC(=O)c1ccc(Nc2nc(OC3CCCC3)c3c(-c4ccc5nc(C)oc5c4)c[nH]c3n2)c(OC)c1
- inhibition [1]: > 80%
- Activity [2]: > 75%
- Activity [3]: > 75%
- remaining at 1 h [4]: 98%
- inhibition in vivo at 10 mg/kg (CAL-51): 71%
- Activity (Mus musculus): 17%
- Activity (MDA-MB-231): Active
- IC50 [5]: 99 nM
- inhibition [6]: > 80%
- inhibition [7]: > 80%
- IC50 [8]: 157 nM
